{"source": "ChEMBL document CHEMBL4814057", "about": "“4-4-(Anilinomethyl)-3-[4-(trifluoromethyl)phenyl]-1H-pyrazol-1-ylbenzoic acid derivatives as potent anti-gram-positive bacterial agents” (Eur J Med Chem, 2021)", "key": {"Staphylococcus aureus [1]": {"tested_on": "Staphylococcus aureus", "experiment": "Antimicrobial activity against methicillin-susceptible Staphylococcus aureus ATCC 25923 assessed as bacterial growth inhibitions by CLSI protocol based microdilution method", "assay_type": "functional"}, "Staphylococcus aureus [2]": {"tested_on": "Staphylococcus aureus", "experiment": "Antibiofilm activity against Staphylococcus aureus UAMS-1 assessed as destruction catheter-associated biofilm formation measured after 48 hrs (reference value: 1.53 x 10^8)", "assay_type": "functional", "in_short": "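Plasma-coated catheters colonised for 24 h at 37 °C with gentle shaking, starting from ~1 × 10^7 CFU of MSSA UAMS-1 in biofilm medium (TSB plus glucose and NaCl). […] Medium renewed at 24 h. Catheters (n = 3) sonicated at 48 h and plated on TSA for CFU per catheter.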"}, "Enterococcus faecalis [3]": {"tested_on": "Enterococcus faecalis", "experiment": "Antibiofilm activity against Enterococcus faecalis ATCC 29212 assessed as destruction of biofilm formation at 2 times MIC after 24 hrs by crystal violet staining based assay relative to control", "assay_type": "functional", "in_short": "(§1)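 Overnight culture brought to 0.5 McFarland in PBS, diluted 1:100 in CAMHB with 1% glucose. Inhibition: cells plus compound (in DMSO) at 2x, 1x, 0.5xMIC, 24 h at 35 °C, triplicate. Destruction: 24 h biofilm grown without drug, washed, fresh medium with compound, further 24 h. Then washed, dried, 0.1% crystal violet, solubilized in 33% acetic acid, OD 620 nm. Controls are DMSO-only and broth-only wells.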"}, "Staphylococcus aureus [4]": {"tested_on": "Staphylococcus aureus", "experiment": "Antibiofilm activity against Staphylococcus aureus ATCC 25923 assessed as destruction of biofilm formation at 1 times MIC after 24 hrs by crystal violet staining based assay relative to control", "assay_type": "functional", "in_short": "as §1"}, "Staphylococcus aureus [5]": {"tested_on": "Staphylococcus aureus", "experiment": "Antibiofilm activity against Staphylococcus aureus ATCC 25923 assessed as destruction of biofilm formation at 2 times MIC after 24 hrs by crystal violet staining based assay relative to control", "assay_type": "functional", "in_short": "as §1"}, "Staphylococcus aureus [6]": {"tested_on": "Staphylococcus aureus", "experiment": "Inhibition of lipid synthesis in Staphylococcus aureus ATCC 29213 at 4 times MIC measured by liquid scintillation counter", "assay_type": "functional", "in_short": "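Early-exponential cells in CAMHBII with drug in triplicate. Lipids extracted with chloroform/water, centrifuged, organic phase dried, then scintillation counted.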"}, "Enterococcus faecium [7]": {"tested_on": "Enterococcus faecium", "experiment": "Antimicrobial activity against vancomycin-resistant Enterococcus faecium clinical isolate 1094112 by CLSI-based broth microdilution assay", "assay_type": "functional"}, "[8]": {"tested_on": "Staphylococcus epidermidis", "experiment": "Antimicrobial activity against methicillin-resistant Staphylococcus epidermidis ATCC 700296 assessed as bacterial growth inhibitions by CLSI protocol based microdilution method", "assay_type": "functional"}, "Staphylococcus aureus [9]": {"tested_on": "Staphylococcus aureus", "experiment": "Antimicrobial activity against antibiotic-resistant Staphylococcus aureus BM-2312 assessed as bacterial growth inhibitions by CLSI protocol based microdilution method", "assay_type": "functional"}, "Staphylococcus aureus [10]": {"tested_on": "Staphylococcus aureus", "experiment": "Antimicrobial activity against methicillin-resistant Staphylococcus aureus ATCC 33591 assessed as bacterial growth inhibitions by CLSI protocol based microdilution method", "assay_type": "functional"}, "[11]": {"experiment": "Toxicity in CD1 mouse assessed as effect on alkaline phosphatase level in blood at 50 mg/kg, ip administered as single dose measured after 24 hrs", "assay_type": "organism-based", "conditions": "in vivo", "in_short": "(§2)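 Male CD-1 mice, 8 weeks, 32–37 g, n = 10 per dose. Single IP injection at 5, 20 or 50 mg/kg in 0.9% saline, filter-sterilized; saline vehicle group. Blood taken by cardiac puncture 24 h later. 14 plasma markers measured on a chemistry panel, reported as mean ± SE. Toxicity judged by significance versus controls, normal ranges, dose-dependence and consistency across organ markers.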"}, "Staphylococcus aureus [12]": {"tested_on": "Staphylococcus aureus", "experiment": "Antimicrobial activity against methicillin-resistant Staphylococcus aureus ATCC 33592 assessed as bacterial growth inhibitions by CLSI protocol based microdilution method", "assay_type": "functional"}, "[13]": {"experiment": "Toxicity in CD1 mouse assessed as effect on glucose level at 50 mg/kg, ip administered as single dose measured after 24 hrs", "assay_type": "organism-based", "conditions": "in vivo", "in_short": "as §2"}, "[14]": {"experiment": "Toxicity in CD1 mouse assessed as effect on blood urea nitrogen level at 50 mg/kg, ip administered as single dose measured after 24 hrs", "assay_type": "organism-based", "conditions": "in vivo", "in_short": "as §2"}, "[15]": {"experiment": "Toxicity in CD1 mouse assessed as effect on calcium level at 50 mg/kg, ip administered as single dose measured after 24 hrs", "assay_type": "organism-based", "conditions": "in vivo", "in_short": "as §2"}, "Enterococcus faecalis [16]": {"tested_on": "Enterococcus faecalis", "experiment": "Antimicrobial activity against vancomycin-susceptible Enterococcus faecalis ATCC 29212 assessed as bacterial growth inhibitions by CLSI protocol based microdilution method"}, "[17]": {"experiment": "Toxicity in CD1 mouse assessed as effect on sodium level at 50 mg/kg, ip administered as single dose measured after 24 hrs", "assay_type": "organism-based", "conditions": "in vivo", "in_short": "as §2"}, "Enterococcus faecium [18]": {"tested_on": "Enterococcus faecium", "experiment": "Antimicrobial activity against vancomycin-resistant Enterococcus faecium clinical isolate 1091563 by CLSI-based broth microdilution assay", "assay_type": "functional"}, "Staphylococcus aureus [19]": {"tested_on": "Staphylococcus aureus", "experiment": "Inhibition of RNA synthesis in Staphylococcus aureus ATCC 29213 at 0.25 times MIC measured by liquid scintillation counter", "assay_type": "functional", "in_short": "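Early-exponential cells in CAMHB added to drug (40x stock) in triplicate, with a no-drug control. After 30 min pre-incubation at room temperature, [3H]thymidine 3.0 µCi/tube (DNA) or [3H]uridine 0.5 µCi/tube (RNA) added for 30 min at room temperature. Stopped with cold TCA, precipitate filtered and washed, then scintillation counted.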"}, "Enterococcus faecalis [20]": {"tested_on": "Enterococcus faecalis", "experiment": "Antibiofilm activity against Enterococcus faecalis ATCC 29212 assessed as destruction of biofilm formation at 1 times MIC after 24 hrs by crystal violet staining based assay relative to control", "assay_type": "functional", "in_short": "as §1"}, "Staphylococcus aureus [21]": {"tested_on": "Staphylococcus aureus", "experiment": "Antibiofilm activity against Staphylococcus aureus ATCC 25923 assessed as destruction of biofilm formation at 0.5 times MIC after 24 hrs by crystal violet staining based assay relative to control", "assay_type": "functional, organism-based", "in_short": "as §1"}, "[22]": {"experiment": "Toxicity in CD1 mouse assessed as blood plasma albumin level at 50 mg/kg, ip administered as single dose measured after 24 hrs", "assay_type": "organism-based", "conditions": "in vivo", "in_short": "as §2"}, "Staphylococcus aureus [23]": {"tested_on": "Staphylococcus aureus", "experiment": "Antimicrobial activity against Staphylococcus aureus ATCC 29213 assessed as inhibition of cell wall synthesis at 4 to 8 times MIC measured by liquid scintillation counter", "assay_type": "functional", "in_short": "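Early-exponential cells resuspended in M9 minimal medium, drug (40x stock) in triplicate, 30 min pre-incubation at 37 °C. [14C]N-acetylglucosamine 0.4 µCi/reaction for 45 min at 37 °C. Stopped with 8% SDS, heated 95 °C 30 min, spotted on nitrocellulose, washed with 0.1% SDS, then scintillation counted.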"}, "Staphylococcus aureus [24]": {"tested_on": "Staphylococcus aureus", "experiment": "Antibacterial activity against vancomycin-intermediate susceptible Staphylococcus aureus ATCC 25923 assessed as bacterial growth inhibition by measuring fold increase in MIC between 14 passages by broth dilution method", "assay_type": "functional"}, "Staphylococcus aureus [25]": {"tested_on": "Staphylococcus aureus", "experiment": "Antibacterial activity against methicillin resistant Staphylococcus aureus ATCC 700699 persisters assessed as reduction in viability at 4 times MIC measured within 4 hrs by colony counting method", "assay_type": "functional", "conditions": "time hrs <=4", "in_short": "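Stationary-phase S. aureus from overnight CAMHB culture (35 °C, 200 rpm), washed thrice in PBS, diluted to ~5 × 10^8 CFU/ml. Incubated with antibiotic at 35 °C, 200 rpm. Aliquots taken at set times, washed, serially diluted in PBS, drop-plated (6 × 6) on TSA with 5% sheep blood. Colonies counted after 18–20 h at 35 °C. Triplicates.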"}, "[26]": {"experiment": "Toxicity in CD1 mouse assessed as effect on alanine transferase level at 50 mg/kg, ip administered as single dose measured after 24 hrs", "assay_type": "organism-based", "conditions": "in vivo", "in_short": "as §2"}, "Staphylococcus aureus [27]": {"tested_on": "Staphylococcus aureus", "experiment": "Antimicrobial activity against methicillin-resistant Staphylococcus aureus ATCC 700699 assessed as bacterial growth inhibitions by CLSI protocol based microdilution method", "assay_type": "functional"}, "[28]": {"experiment": "Toxicity in CD1 mouse assessed as effect on potassium level at 50 mg/kg, ip administered as single dose measured after 24 hrs", "assay_type": "organism-based", "conditions": "in vivo", "in_short": "as §2"}}, "note": "Active and inactive are the calls of the source. The calls are words filed in the database; no cut-off is given here.", "data": [{"compound": "O=C(O)c1ccc(-n2cc(CNc3cc(F)cc(C(F)(F)F)c3)c(-c3ccc(C(F)(F)F)cc3)n2)cc1", "values": [{"measurement": "MIC", "setting": "Staphylococcus aureus [1]", "value": 0.39, "unit": "µg/mL"}, {"measurement": "Activity", "setting": "Staphylococcus aureus [2]", "value": "4.74 10^5CFU"}, {"measurement": "Activity", "setting": "Enterococcus faecalis [3]", "value": 85, "unit": "%"}, {"measurement": "Activity", "setting": "Staphylococcus aureus [4]", "value": 55, "unit": "%"}, {"measurement": "Activity", "setting": "Staphylococcus aureus [5]", "value": 70, "unit": "%"}, {"measurement": "inhibition (INH)", "setting": "Staphylococcus aureus [6]", "value": 100, "unit": "%"}, {"measurement": "MIC", "setting": "Enterococcus faecium [7]", "value": 4, "unit": "µg/mL"}, {"measurement": "MIC", "setting": "[8]", "value": 1.56, "unit": "µg/mL"}, {"measurement": "MIC", "setting": "Staphylococcus aureus [9]", "value": 0.78, "unit": "µg/mL"}, {"measurement": "MIC", "setting": "Staphylococcus aureus [10]", "value": 0.39, "unit": "µg/mL"}, {"measurement": "Activity", "setting": "[11]", "value": "Non-Toxic"}, {"measurement": "MIC", "setting": "Staphylococcus aureus [12]", "value": 0.78, "unit": "µg/mL"}, {"measurement": "Activity", "setting": "[13]", "value": "Non-Toxic"}, {"measurement": "Activity", "setting": "[14]", "value": "Non-Toxic"}, {"measurement": "Activity", "setting": "[15]", "value": "Non-Toxic"}, {"measurement": "MIC", "setting": "Enterococcus faecalis [16]", "value": 1.56, "unit": "µg/mL"}, {"measurement": "Activity", "setting": "[17]", "value": "Non-Toxic"}, {"measurement": "MIC", "setting": "Enterococcus faecium [18]", "value": 4, "unit": "µg/mL"}, {"measurement": "inhibition (INH)", "setting": "Staphylococcus aureus [19]", "value": 15.5, "unit": "%"}, {"measurement": "Activity", "setting": "Enterococcus faecalis [20]", "value": 75, "unit": "%"}, {"measurement": "Activity", "setting": "Staphylococcus aureus [21]", "value": "inactive"}, {"measurement": "Activity", "setting": "[22]", "value": "Non-Toxic"}, {"measurement": "inhibition (INH)", "setting": "Staphylococcus aureus [23]", "value": ">80", "unit": "%"}, {"measurement": "fold change (FC)", "setting": "Staphylococcus aureus [24]", "value": 2}, {"measurement": "Activity", "setting": "Staphylococcus aureus [25]", "value": 2, "unit": "log10CFU/ml"}, {"measurement": "Activity", "setting": "[26]", "value": "Non-Toxic"}, {"measurement": "MIC", "setting": "Staphylococcus aureus [27]", "value": 0.78, "unit": "µg/mL"}, {"measurement": "Activity", "setting": "[28]", "value": "Non-Toxic"}]}]}
